These results are taken from ChEMBL document CHEMBL3994616, “Rational design, synthesis, and evaluation of novel 2,4-Chloro- and Hydroxy-Substituted diphenyl Benzofuro[3,2-b]Pyridines: Non-intercalative catalytic topoisomerase I and II dual inhibitor” (Eur J Med Chem, 2017).

Active and inactive are the calls of the source. The calls are words filed in the database; no cut-off is given here.

One assay concerns HeLa. The experiment in a line: Antiproliferative activity against human HeLa cells after 72 hrs by CCK8 assay. Format: functional, cell-based.
Assay [1] deals with HCT-15. The experiment in a line: Antiproliferative activity against human HCT15 cells after 72 hrs by CCK8 assay. It is filed as functional, cell-based. The note with it: HCT-15, 72 h. In short, it runs like this:
(§1)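 Cells seeded at 2-4 x 10⁴ per well, cultured overnight in medium with 10% FBS at 37 °C, 5% CO₂, then serum-starved 4 h. Graded compound concentrations added for 72 h, CCK-8 added for a further 4 h, absorbance read at 450 nm. IC50 from a four-parameter logistic fit. Results come from three experiments, each in triplicate.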

The test system of assay [2] is HCT-15. Briefly: Potency index, ratio of camptothecin IC50 to compound IC50 for human HCT15 cells. Format: functional.
The subject of assay [3] is HCT-15. The experiment in a line: Potency index, ratio of etoposide IC50 to compound IC50 for human HCT15 cells. Format: functional.
The next assay concerns T47D. The experiment in a line: Antiproliferative activity against human T47D cells after 72 hrs by CCK8 assay. It is filed as functional, cell-based. In short, it runs like this: as §1
(In general: Tetrazolium dyes change colour on reduction, which living cells bring about.)

In assay [4] the test system is HCT-15. Briefly: Potency index, ratio of adriamycin IC50 to compound IC50 for human HCT15 cells. It is filed as functional.
Assay [5] has as its target DNA topoisomerase 2-alpha (Homo sapiens) (UniProt P11388). Briefly: Inhibition of human recombinant topoisomerase-2alpha-mediated relaxation of supercoiled pBR322 DNA at 100 uM after 30 mins by ethidium bromide staining based agarose gel electrophoresis method relative to control.
Assay [6] relates to HCT-15. Briefly: Induction of DNA damage in human HCT15 cells assessed as comet tail formation at 30 uM after 24 hrs using SYBRGreen stain by electrophoresis based fluorescence microscopic method (reference value: 3 +/- 1.1%). Format: functional.
For assay [7], the target named is T1, Topoisomerase I/II (Homo sapiens) (UniProt P11387+P11388). The experiment in a line: Inhibition of topoisomerase-1/topoisomerase-2 in human HCT15 cell nuclear extract at 50 uM preincubated for 24 hrs followed by supercoiled pBR322 DNA addition measured after 20 mins by ethidium bromide staining based agarose gel electrophoresis method relative to control. Format: protein assay. In short, it runs like this: (§2)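 HCT15 cells treated 24 h at 25, 50 or 100 µM, then nuclear fractions prepared. Nuclear extract incubated with 100 ng pBR322 at 37 °C to read relaxation by endogenous topo I/II. Products run on 1.0% agarose at 50 V for 50 min in TAE, EtBr-stained, UV-visualized. Inhibition percent averaged over three experiments.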
T1 sequence (P11387 whole entry, looked up): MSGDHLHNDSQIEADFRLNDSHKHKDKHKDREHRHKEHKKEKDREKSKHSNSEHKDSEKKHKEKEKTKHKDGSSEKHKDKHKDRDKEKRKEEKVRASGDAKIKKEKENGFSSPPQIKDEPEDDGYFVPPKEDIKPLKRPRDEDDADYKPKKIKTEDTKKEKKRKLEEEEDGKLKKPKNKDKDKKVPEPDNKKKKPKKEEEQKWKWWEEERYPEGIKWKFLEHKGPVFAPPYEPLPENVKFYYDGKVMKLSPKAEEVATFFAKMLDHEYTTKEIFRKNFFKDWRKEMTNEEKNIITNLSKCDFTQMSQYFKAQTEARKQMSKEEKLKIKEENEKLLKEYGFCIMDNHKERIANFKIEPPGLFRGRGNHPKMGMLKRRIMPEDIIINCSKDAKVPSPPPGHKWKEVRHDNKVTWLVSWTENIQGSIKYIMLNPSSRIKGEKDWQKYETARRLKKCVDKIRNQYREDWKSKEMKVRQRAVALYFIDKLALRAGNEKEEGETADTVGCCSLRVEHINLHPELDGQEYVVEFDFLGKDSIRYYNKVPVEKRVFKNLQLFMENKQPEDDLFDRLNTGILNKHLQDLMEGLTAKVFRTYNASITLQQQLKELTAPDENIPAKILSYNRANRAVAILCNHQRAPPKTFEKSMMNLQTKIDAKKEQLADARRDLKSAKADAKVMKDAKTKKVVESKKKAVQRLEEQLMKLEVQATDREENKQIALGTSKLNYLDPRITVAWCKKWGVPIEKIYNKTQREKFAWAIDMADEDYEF
T1 sequence (P11388 whole entry, looked up): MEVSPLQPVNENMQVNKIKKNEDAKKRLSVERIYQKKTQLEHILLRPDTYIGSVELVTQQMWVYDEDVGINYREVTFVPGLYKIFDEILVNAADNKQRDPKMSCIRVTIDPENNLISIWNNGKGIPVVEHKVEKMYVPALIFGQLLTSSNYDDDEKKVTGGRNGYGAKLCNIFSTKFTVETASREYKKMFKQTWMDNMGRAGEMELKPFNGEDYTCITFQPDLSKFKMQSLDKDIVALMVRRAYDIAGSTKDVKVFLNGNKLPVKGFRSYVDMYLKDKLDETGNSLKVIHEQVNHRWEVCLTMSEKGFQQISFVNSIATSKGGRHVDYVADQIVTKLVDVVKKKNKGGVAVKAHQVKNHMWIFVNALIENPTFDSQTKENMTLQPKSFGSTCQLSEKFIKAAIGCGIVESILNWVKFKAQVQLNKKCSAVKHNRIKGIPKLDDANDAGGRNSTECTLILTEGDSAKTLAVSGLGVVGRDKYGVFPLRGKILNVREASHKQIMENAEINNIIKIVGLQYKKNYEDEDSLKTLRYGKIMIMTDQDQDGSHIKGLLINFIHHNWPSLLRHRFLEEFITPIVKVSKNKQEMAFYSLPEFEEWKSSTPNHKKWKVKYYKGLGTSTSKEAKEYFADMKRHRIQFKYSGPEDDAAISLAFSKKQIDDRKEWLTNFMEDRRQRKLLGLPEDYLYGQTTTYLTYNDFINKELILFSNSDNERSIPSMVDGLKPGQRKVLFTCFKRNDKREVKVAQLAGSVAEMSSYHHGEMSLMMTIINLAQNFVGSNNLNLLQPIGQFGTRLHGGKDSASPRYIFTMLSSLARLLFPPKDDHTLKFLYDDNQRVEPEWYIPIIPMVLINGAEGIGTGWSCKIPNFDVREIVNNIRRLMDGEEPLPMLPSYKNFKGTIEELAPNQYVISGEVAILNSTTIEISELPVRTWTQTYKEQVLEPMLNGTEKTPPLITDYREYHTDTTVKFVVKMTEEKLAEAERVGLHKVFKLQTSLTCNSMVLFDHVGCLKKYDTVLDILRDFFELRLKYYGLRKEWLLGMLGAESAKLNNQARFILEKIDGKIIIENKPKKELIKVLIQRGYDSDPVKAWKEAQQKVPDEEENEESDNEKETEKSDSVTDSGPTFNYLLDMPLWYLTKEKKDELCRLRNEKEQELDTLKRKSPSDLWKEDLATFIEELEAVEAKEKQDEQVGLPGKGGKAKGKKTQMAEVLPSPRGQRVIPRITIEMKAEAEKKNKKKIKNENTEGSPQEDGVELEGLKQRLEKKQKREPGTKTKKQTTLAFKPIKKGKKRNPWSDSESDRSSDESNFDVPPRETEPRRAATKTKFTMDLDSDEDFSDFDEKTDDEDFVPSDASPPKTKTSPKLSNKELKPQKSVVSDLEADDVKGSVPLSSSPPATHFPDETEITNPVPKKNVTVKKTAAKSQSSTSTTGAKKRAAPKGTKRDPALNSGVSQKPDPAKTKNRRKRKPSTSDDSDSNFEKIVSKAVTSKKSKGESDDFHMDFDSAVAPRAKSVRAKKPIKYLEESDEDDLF

In assay [8] the target is DNA topoisomerase 2-alpha (Homo sapiens) (UniProt P11388). The experiment in a line: Poison activity at human recombinant topoisomerase 2 in human HCT15 cells assessed as […] at 50 uM after 2 hrs by Western blot method. It is filed as cell-based. A general note: In western blotting, separated proteins are transferred to a membrane and probed.
Sequence of DNA topoisomerase 2-alpha (Homo sapiens) (P11388 whole entry): as the sequence (P11388 whole entry, looked up) above

For assay [9], the system named is HCT-15. Briefly: Induction of DNA damage in human HCT15 cells assessed as comet tail formation at 10 uM after 24 hrs using SYBRGreen stain by electrophoresis based fluorescence microscopic method (reference value: 3 +/- 1.1%). It is filed as functional.
Assay [10] relates to HCT-15. Briefly: Induction of DNA damage in human HCT15 cells assessed as increase in gammaH2AX level at 30 uM after 24 hrs by Western blot method. Format: functional, cell-based. The method in brief:
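HCT15 cells exposed to 30 µM for 24 h, then lysed. 60 µg protein per sample run on 12% SDS-PAGE, and γ-H2AX detected by western blot.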

In assay [11] the target is T1, Topoisomerase I/II (Homo sapiens). Briefly: Inhibition of topoisomerase-1/topoisomerase-2 in human HCT15 cell nuclear extract at 25 uM preincubated for 24 hrs followed by supercoiled pBR322 DNA addition measured after 20 mins by ethidium bromide staining based agarose gel electrophoresis method relative to control. It is filed as protein assay. In short, it runs like this:
as §2

Assay [12] addresses DNA topoisomerase 2-alpha (Homo sapiens) (UniProt P11388). The settings on record: 250 uM.
For assay [13] the target is unchanged. Briefly: Inhibition of human topoisomerase-2 alpha-mediated kinetoplast DNA decatenation after 30 mins by ethidium bromide staining based agarose gel electrophoresis. The method in brief:
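75 ng kDNA in 50 mM Tris-HCl pH 8.0, 120 mM KCl, 10 mM MgCl₂, 0.5 mM DTT, 0.5 mM ATP, 30 µg/mL BSA. Compound added at 250 or 500 µM final, reaction started with 3 units topo II, 10 µL, 30 min at 37 °C. Stopped with SDS/ficoll/dye, proteinase K 0.25 mg/mL for 30 min. Run on 1.2% agarose containing EtBr.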

The species entered for another assay is Bos taurus. Briefly: Induction of calf thymus DNA intercalation assessed as inhibition of ethidium bromide binding to DNA up to 40 uM after 30 mins by fluorescence assay. The method in brief:
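Calf thymus DNA ([…]) premixed with EtBr ([…]) in 10 mM Tris, pH 7.2, for 30 min at room temperature. Compound added at increasing concentrations […], with 1% DMSO final in all wells including control. Incubated 30 min more with shaking. Fluorescence excited at 471 nm, emission collected 500-700 nm.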

In assay [14] the test system is HCT-15. Briefly: Induction of apoptosis in human HCT15 cells assessed as increase in Bax level after 24 hrs by Western blot method. It is filed as functional, cell-based. In short, it runs like this:
(§3)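 HCT15 cells grown to 80% confluency, then treated 24 h at […]. Lysis buffer: Tris/NaCl/1% Triton X-100 with protease inhibitors. 60 µg protein run on 12% SDS-PAGE and transferred to PVDF. Blocked in 5% milk/TBST, primary antibodies 1:1000 for 2-3 h, HRP anti-rabbit 1:2000 for 2 h, ECL detection.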

The subject of assay [15] is HCT-15. The experiment in a line: Induction of apoptosis in human HCT15 cells assessed as decrease in Bcl2 level after 24 hrs by Western blot method. Format: functional, cell-based. In short, it runs like this: as §3
Assay [16] has as its target T1, Topoisomerase I/II (Homo sapiens). The experiment in a line: Inhibition of topoisomerase-1/topoisomerase-2 in human HCT15 cell nuclear extract preincubated for 24 hrs followed by supercoiled pBR322 DNA addition measured after 20 mins by ethidium bromide staining based agarose gel electrophoresis method. It is filed as protein assay. In short, it runs like this: as §2

Assay [17] shares this target. Briefly: Inhibition of topoisomerase-1/topoisomerase-2 in human HCT15 cell nuclear extract at 100 uM preincubated for 24 hrs followed by supercoiled pBR322 DNA addition measured after 20 mins by ethidium bromide staining based agarose gel electrophoresis method relative to control. It is filed as protein assay. In short, it runs like this:
as §2

Assay [18] concerns the target DNA topoisomerase 2-alpha (Homo sapiens) (UniProt P11388). The experiment in a line: Poison activity at human recombinant topoisomerase 2 alpha assessed as stabilization of enzyme-DNA cleavable complex by measuring formation of linear DNA at 100 to 500 uM using supercoiled pBR322 DNA after 30 mins by ethidium bromide staining based agarose gel electrophoresis method. In short, it runs like this:
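250 ng supercoiled pBR322 preincubated with 3 units human topo II for 10 min in topo II relaxation buffer. Compound then added at 100 or 500 µM and incubated 30 min more at 37 °C. SDS stop, proteinase K 0.25 mg/mL at 45 °C for 30 min. Run on 1% agarose with EtBr at 30 V for 6 h, linear DNA band scored.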

Assay [19] relates to HCT-15. Briefly: Induction of apoptosis in human HCT15 cells assessed as increase in cleaved PARP level after 24 hrs by Western blot method. Format: functional, cell-based. The method in brief: as §3

Broadly, the IC50 is the midpoint of a concentration-inhibition curve. Read a high IC50 as weaker potency. As a reminder, the inhibition is the relative decrease from the control value, in per cent. With `Oc1ccccc1-c1cc(-c2cccc(Cl)c2)nc2c1oc1ccccc12`, the IC50 was found to be 5.2 µM with HeLa, 0.01 µM in the assay on HCT-15 [1] and 0.4 µM in the assay with T47D. The results for the “Ratio IC50” value in the assay with HCT-15 [2], with HCT-15 [3] and in the assay with HCT-15 [4] were 60, 540 and 100, respectively. In addition, the inhibition in assay [5] stood at 84%.
On to `COc1cc([C@@H]2c3cc4c(cc3[C@@H](O[C@@H]3O[C@@H]5CO[C@@H](C)O[C@H]5[C@H](O)[C@H]3O)[C@H]3COC(=O)[C@H]23)OCO4)cc(OC)c1O` [ETOPOSIDE], for which the Activity in the assay on HCT-15 [6] is given as 65.5%; in the assay on HCT-15 [9], 46.3%. Besides, the values for the inhibition in assay [7] and in assay [11] were 60.9% and 36.1%, respectively. Further, the results for the IC50 with HeLa, in the assay on HCT-15 [1] and in the assay on T47D were 9.1 µM, 5.4 µM and 7 µM, respectively. Besides, the outcome (in [8]; with HCT-15 [10]) was Active. Besides, the inhibition result in assay [12] is “Active”.
With `Oc1ccc(-c2cc(-c3ccc(Cl)cc3)nc3c2oc2ccccc23)cc1`, the Activity in the assay on HCT-15 [6] was 6.3%; with HCT-15 [14], “Dose-dependent effect”; in the assay on HCT-15 [15], “Dose-dependent effect”; in the assay on HCT-15 [19], “Dose-dependent effect”. The inhibition is 45.5% in assay [7]; “Dose-dependent effect” in [13]; 38.2% in [11]; “Dose-dependent effect” in assay [16]; 58.4% in [17]; 100% in [5]. Also, the half-maximal inhibitory concentration (IC50) with HeLa stood at 4.3 µM; in the assay with HCT-15 [1], 0.2 µM; with T47D it was 5.9 µM. The result (in [8]; in the assay on HCT-15 [10]; in assay [18]) was inactive. Moreover, the inhibition result in the assay listed under Bos taurus is “inactive”.
